Source: the RNAGym collection of RNA variant scans (doi:10.1126/science.aae0568)
Fewer inactive variants are shown than the library holds.

B1: tRNA (parent)
chain: GUUCCGUUGGCGUAAUGGUAACGCGUCUCCCUCCUAAGGAGAAGACUGCGGGUUCGAGUCCCGUACGGAACG

Variants of: B1
Assay: yeast fitness relative to wild type (ratio to wild type); higher = fitter; tRNA-Arg(CCU), competitive growth, 37 C, YPD
Procedure, shortened: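 Changes in genotype frequencies gave Darwinian fitness relative to wild type. Frequencies were read by 100-nucleotide paired-end sequencing of gene amplicons before and after pooled Saccharomyces cerevisiae strains, carrying tRNA-Arg(CCU) gene variants at the native locus, were competed in YPD at 37°C for 24 hours in six replicates. A genotype was kept only with ≥ 100 starting reads, and estimates < 0.5 were set to 0.5.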

Row | Variant | yeast fitness
1 | GUUCCGUUGGCGUAAUGGUAACGCGUCUCCCUCGUAAGGAGAAGUCUGCGGGGUCGGGUCCCGUACGGAACG [C34G A45U U53G A57G] | 0.569
2 | GUUCCGUUGGCGUAAUGGUAACGCGUCUCCCUCUUGAGGAGAAGACUGCGGGUUCGGGUCCCGUACGGAACG [C34U A36G A57G] | ≤ 0.5
3 | GUUCCGUUGGCGUAAUGGUAACGCGUCUCCCUCGUAAGGAGAAGACUGCGGCUUCGAGUCCCGUACGGAACG [C34G G52C] | ≤ 0.5
4 | GUUCCGUUGGCGUAAUGGUAACGCGUCUCCCUCGUAAGGAGAAGACUGCGGAUUCGAGUCCCGUACGGAACG [C34G G52A] | 0.562
5 | GUUCCGUUGGCGUAAUGGUAACGCGUCUCCCUCGUAAGGAGAAGACUGCGGGUUCGAGUCCCGAACGGAACG [C34G U64A] | 0.654
6 | GUUCCGUUGGCGUAAUGGUAACGCGUCUCCCUCGUAAGGAGAAGACUGCGGGUUCGAGUCCCGGACGGAACG [C34G U64G] | 0.518
7 | GUUCCGUUGGCGUAAUGGUAACGCGUCUCCCUCGUAAGGAGAAGACUGCGGGUUCGAGUCCGGUAGGGCACG [C34G C62G C66G A69C] | ≤ 0.5
8 | GUUCCGUUGGCGUAAUGGUAACGCGUCUCCCUCUUUAGGAGAAGACUGCGGGUUCGAGUCCCGUAUGGUACG [C34U A36U C66U A69U] | 0.612
9 | GUUCCGUUGGCGUAAUGGUAACGCGUCUCCCUCGUAAGGAGAAGACUGCGGGUUCGAGUCUCGUACGGAACG [C34G C61U] | 0.602
10 | GUUCCGUUGGCGUAAUGGUAACGCGUCUCCCUCGUAAGGAGAAGACUGUGGGUUCGAGUCCCGUACGGAACG [C34G C49U] | 0.708
11 | GUUCCGUUGGCGUAAUGGUAACGCGUCUCCCUCGUAAGGAGAAGACUCCGGGUUCGAGUCCCGUACGGAACG [C34G G48C] | 0.519
12 | GUUCCGUUGGCGUAAUGGUAACGCGUCUCCCUCGUAAGGAGAAGACUGCGGGUUCGAGUCCCGUACGUAACG [C34G G68U] | 0.638
13 | GUUCCGUUGGCGUAAUGGUAACGCGUCUCCCUCGUAAGGAGAAGACUGCGGGUGCGAGUCCCGUACGGAACG [C34G U54G] | ≤ 0.5
14 | GUUCCGUUGGCGUAAUGGUAACGCGUCUCCCUCGUAAGGAGUAACCUCCGGGUUCGAGUCCCGAACGGAACG [C34G A42U G44A A45C G48C U64A] | ≤ 0.5
15 | GUUCCGUUGGCGUAAUGGUAACGCGUCUCCCUCGCAAGGAGAAGACUGCGGGUUCGAGUCCCGUACGGAACG [C34G U35C] | 0.613
16 | GUUCCGUUGGCGUAAUGGUAACGCGUCUCCCUCUUAGGGAGAAGAUUGCGGGUUCGAGUCACGUACGGAACG [C34U A37G C46U C61A] | 0.589
17 | GUUCCGUUGGCGUAAUGGUAACGCGUCUCCCUCGUAAGGACAAGACUGCGGGUUCGAGUCCCGUACGGUACG [C34G G41C A69U] | ≤ 0.5
18 | GUUCCGUUGGCGUAAUGGUAACGCGUCUCCCUCGUAAGGAGAAGACUGCGGGGUCGAGUCCCGUACGGAACG [C34G U53G] | ≤ 0.5
19 | GUUCCGUUGGCGUAAUGGUAACGCGUCUCCCUCGUAAGGAGAAGACUGCGGGUUCGAAUCCCCUACGGAACG [C34G G58A G63C] | ≤ 0.5

Row | Variant | yeast fitness
20 | GUUCCGUUGGCGUAAUGGUAACGCGUCUCCCUCGUAAGGAGAAGACUGUGGGUUCGAGUCCCGUCCGGAACG [C34G C49U A65C] | 0.532
21 | GUUCCGUUGGCGUAAUGGUAACGCGUCUCCCUCGUAAGGAGAAGACUCCGGGUUCGAGUCCCGUACAGAACG [C34G G48C G67A] | ≤ 0.5
22 | GUUCCGUUGGCGUAAUGGUAACGCGUCUCCCUCGUAAGGAGAAGACUGCGGGUUCAAGUCCCGUACGGAACG [C34G G56A] | 0.639
23 | GUUCCGUUGGCGUAAUGGUAACGCGUCUCCCUCUUCAGGAGAAGACUGCGGGCUCGAGUCCCGUACGGAACG [C34U A36C U53C] | ≤ 0.5
24 | GUUCCGUUGGCGUAAUGGUAACGCGUCUCCCUCGUAAGAAGAAGACUGCGGGUUCGAGUCCCGUACGGAACG [C34G G39A] | 0.703
25 | GUUCCGUUGGCGUAAUGGUAACGCGUCUCCCUCGUAAGCAGAAGACUGCGGGUUCGAGUCCCGUACGGAACG [C34G G39C] | 0.58
26 | GUUCCGUUGGCGUAAUGGUAACGCGUCUCCCUCUUAUGGAGAAGAAUGCGAGUUCGAGUCCCGUACGGAACG [C34U A37U C46A G51A] | 0.567
27 | GUUCCGUUGGCGUAAUGGUAACGCGUCUCCCUCGUAAGGAGAAGACUGUGGGUUCGUGUCCCGUACGGAACG [C34G C49U A57U] | ≤ 0.5
28 | GUUCCGUUGGCGUAAUGGUAACGCGUCUCCCUCUUCAGGAGAAGAGUGCGGGUUCGAGUCCCGUACGGAACG [C34U A36C C46G] | ≤ 0.5
29 | GUUCCGUUGGCGUAAUGGUAACGCGUCUCCCUCGUAAGGAGACGACUGUGGGUUCAAGUCCCGUACGGAACG [C34G A43C C49U G56A] | ≤ 0.5
30 | GUUCCGUUGGCGUAAUGGUAACGCGUCUCCCUCGUAAGGACAAGACUGCGGGUUCGAGUCCCGUACGGAACG [C34G G41C] | 0.617
31 | GUUCCGUUGGCGUAAUGGUAACGCGUCUCCCUCGUAAGGAGAAGCCUGCGGGUUCGAGUCCCGUACGGAACG [C34G A45C] | 0.569
32 | GUUCCGUUGGCGUAAUGGUAACGCGUCUCCCUCGUAAGGAGAAGGCUGCGGGUUCGAGUCCCGUACGGAACG [C34G A45G] | 0.657
33 | GUUCCGUUGGCGUAAUGGUAACGCGUCUCCCUCGUAAGGAGAAGACUGCGGGUUCGAGUUUCGUACGGAACG [C34G C60U C61U] | 0.545
34 | GUUCCGUUGGCGUAAUGGUAACGCGUCUCCCUCGUAAGGAGAAGACUGGGGGUUCGAGUCUCGAACGGAACG [C34G C49G C61U U64A] | ≤ 0.5
35 | GUUCCGUUGGCGUAAUGGUAACGCGUCUCCCUCGUAAGGAGAAGACUGCGGAUUCGAGUCCCGUUCGGAACG [C34G G52A A65U] | ≤ 0.5
36 | GUUCCGUUGGCGUAAUGGUAACGCGUCUCCCUCGUAAGGAGAAGACUGCGGGUUCGAGUCCAAUACGGAACG [C34G C62A G63A] | ≤ 0.5
37 | GUUCCGUUGGCGUAAUGGUAACGCGUCUCCCUCGUAAGGAGAAGACUGCGGGUUCGAGUCCCGUACGGUCCG [C34G A69U A70C] | 0.696
38 | GUUCCGUUGGCGUAAUGGUAACGCGUCUCCCUCGUAAGGAGAAGACUGCGGGUUUGAGUCCCAUACGGAACG [C34G C55U G63A] | ≤ 0.5
